Results as given in ChEMBL document CHEMBL1250442, “Inhibiting gene expression at transcription start sites in chromosomal DNA with antigene RNAs” (Nat Chem Biol, 2005).
Calls of active or inactive are those of the source.

Columns and labels:
T47D [1] = assay: Inhibition of PR-A gene expression in human T47D cells at 25 nM by syber green assay; type: functional
In short: (§1)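 T47D cells plated at 80,000/well without antibiotics two days before Oligofectamine transfection with agRNA duplex (25 or 100 nM final); medium changed at 24 h, harvest day 5 unless stated otherwise. TRIzol total RNA; PR mRNA by real-time PCR with SYBR Green: 50 °C 2 min, 95 °C 10 min, 40 cycles 95 °C 15 s/60 °C 1 min.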

T47D [2] = assay: Inhibition of PR-B gene expression in human T47D cells at 25 nM by syber green assay; type: functional; in short: as §1
T47D [3] = assay: Inhibition of PR-A gene expression in human T47D cells by syber green assay; type: functional, cell-based; in short: as §1
T47D [4] = assay: Inhibition of PR-B gene expression in human T47D cells by syber green assay; type: functional, cell-based; in short: as §1
T47D [5] = assay: Inhibition of PR-A gene expression in human T47D cells at 25 nM by syber green assay in presence of 10 nM estradiol; type: functional, cell-based
T47D [6] = assay: Inhibition of PR-B gene expression in human T47D cells at 25 nM by syber green assay in presence of 10 nM estradiol; type: functional, cell-based
T47D [7] = assay: Inhibition of PR-A mRNA gene expression in human T47D cells at 100 nM by syber green assay; type: functional; in short: as §1
T47D [8] = assay: Inhibition of PR-B mRNA gene expression in human T47D cells at 100 nM by syber green assay; type: functional
In short: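 T47D cells in RPMI-1640 with 10% FBS, NEAA, insulin, 37 °C, 5% CO2. Plated two days before transfection without antibiotics. Oligofectamine-mediated duplex RNA transfection at 100 nM final, medium changed at 24 h, harvest five days post-transfection. Total RNA extracted with TRIzol. hPR mRNA quantified by SYBR Green qPCR: 50 °C 2 min, 95 °C 10 min, then 40 cycles of 95 °C 15 s / 60 °C 1 min.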

T47D [9] = assay: Inhibition of PR-A gene expression in human T47D cells harboring inactive DNA methyltransferase-1 at 25 nM by syber green assay; type: functional, cell-based
T47D [10] = assay: Inhibition of PR-B gene expression in human T47D cells harboring inactive DNA methyltransferase-1 at 25 nM by syber green assay; type: functional, cell-based
T47D [11] = assay: Effect of DNA methylation at (-112) CpG site near PR-B transcription start site (-9) in human T47D cells by sodium bisulfite sequencing analysis; type: functional, cell-based
In short: (§2)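 T47D cells (RPMI-1640, 10% FBS, NEAA, insulin; 37 °C, 5% CO2) transfected with agRNA duplexes via Oligofectamine, medium changed at 24 h. Genomic DNA bisulphite-treated, regions around AR and hPR-B start sites PCR-amplified (HotStarTaq, 100 ng treated DNA), gel-purified, TOPO TA cloned; 5–15 colonies per plate miniprepped and sequenced.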

T47D [12] = assay: Effect of DNA methylation at (-75) CpG site near PR-B transcription start site (-9) in human T47D cells by sodium bisulfite sequencing analysis; type: functional, cell-based; in short: as §2
T47D [13] = assay: Effect of DNA methylation at (-46) CpG site near PR-B transcription start site (-9) in human T47D cells by sodium bisulfite sequencing analysis; type: functional, cell-based; in short: as §2
T47D [14] = assay: Effect of DNA methylation at (-23) CpG site near PR-B transcription start site (-9) in human T47D cells by sodium bisulfite sequencing analysis; type: functional, cell-based; in short: as §2
T47D [15] = assay: Effect of DNA methylation at (+20) CpG site near PR-B transcription start site (-9) in human T47D cells by sodium bisulfite sequencing analysis; type: functional, cell-based
In short: (§3)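 T47D cells grown in RPMI-1640 with 10% FBS, 0.5% NEAA, insulin and P/S at 37 °C, 5% CO2. They were plated at 80,000 cells/well 2 days before lipid transfection with 25 nM or 100 nM duplex, with medium changed at 24 h. Cells were harvested 5 days post-transfection. 100 ng bisulfite-treated DNA was PCR-amplified, and products were TA-cloned. 5–15 colonies per plate were sequenced.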

T47D [16] = assay: Effect of DNA methylation at (+45) CpG site near PR-B transcription start site (-9) in human T47D cells by sodium bisulfite sequencing analysis; type: functional, cell-based; in short: as §2
T47D [17] = assay: Effect of DNA methylation at (+107) CpG site near PR-B transcription start site (-9) in human T47D cells by sodium bisulfite sequencing analysis; type: functional, cell-based; in short: as §3
T47D [18] = assay: Effect of DNA methylation at (+112) CpG site near PR-B transcription start site (-9) in human T47D cells by sodium bisulfite sequencing analysis; type: functional, cell-based; in short: as §3
T47D [19] = assay: Effect of DNA methylation at (+125) CpG site near PR-B transcription start site (-9) in human T47D cells by sodium bisulfite sequencing analysis; type: functional, cell-based; in short: as §3
T47D [20] = assay: Effect of DNA methylation at (+149) CpG site near PR-B transcription start site (-9) in human T47D cells by sodium bisulfite sequencing analysis; type: functional, cell-based; in short: as §3
T47D [21] = assay: Effect of DNA methylation at (+162) CpG site near PR-B transcription start site (-9) in human T47D cells by sodium bisulfite sequencing analysis; type: functional, cell-based; in short: as §3
T47D [22] = assay: Effect of DNA methylation at (+166) CpG site near PR-B transcription start site (-9) in human T47D cells by sodium bisulfite sequencing analysis; type: functional, cell-based; in short: as §3
T47D [23] = assay: Effect of DNA methylation at (+173) CpG site near PR-B transcription start site (-9) in human T47D cells by sodium bisulfite sequencing analysis; type: functional, cell-based; in short: as §3
T47D [24] = assay: Effect of DNA methylation at (+190) CpG site near PR-B transcription start site (-9) in human T47D cells by sodium bisulfite sequencing analysis; type: functional, cell-based; in short: as §3
T47D [25] = assay: Effect of DNA methylation at (+216) CpG site near PR-B transcription start site (-9) in human T47D cells by sodium bisulfite sequencing analysis; type: functional, cell-based; in short: as §3
T47D [26] = assay: Effect of DNA methylation at (+225) CpG site near PR-B transcription start site (-9) in human T47D cells by sodium bisulfite sequencing analysis; type: functional, cell-based; in short: as §3
T47D [27] = assay: Effect of DNA methylation at (+267) CpG site near PR-B transcription start site (-9) in human T47D cells by sodium bisulfite sequencing analysis; type: functional, cell-based; in short: as §3
T47D [28] = assay: Effect of DNA methylation at (+295) CpG site near PR-B transcription start site (-9) in human T47D cells by sodium bisulfite sequencing analysis; type: functional, cell-based; in short: as §3
T47D [29] = assay: Effect of DNA methylation at (+319) CpG site near PR-B transcription start site (-9) in human T47D cells by sodium bisulfite sequencing analysis; type: functional, cell-based; in short: as §3
T47D [30] = assay: Effect of DNA methylation at (+335) CpG site near PR-B transcription start site (-9) in human T47D cells by sodium bisulfite sequencing analysis; type: functional, cell-based; in short: as §3
T47D [31] = assay: Effect of DNA methylation at (+337) CpG site near PR-B transcription start site (-9) in human T47D cells by sodium bisulfite sequencing analysis; type: functional, cell-based; in short: as §3
T47D [32] = assay: Effect of DNA methylation at (+353) CpG site near PR-B transcription start site (-9) in human T47D cells by sodium bisulfite sequencing analysis; type: functional, cell-based; in short: as §3
T47D [33] = assay: Effect of DNA methylation at (+356) CpG site near PR-B transcription start site (-9) in human T47D cells by sodium bisulfite sequencing analysis; type: functional, cell-based; in short: as §3
T47D [34] = assay: Effect of DNA methylation at (+362) CpG site near PR-B transcription start site (-9) in human T47D cells by sodium bisulfite sequencing analysis; type: functional, cell-based; in short: as §3
T47D [35] = assay: Effect of DNA methylation at (+379) CpG site near PR-B transcription start site (-9) in human T47D cells by sodium bisulfite sequencing analysis; type: functional, cell-based; in short: as §3
T47D [36] = assay: Effect of DNA methylation at (+398) CpG site near PR-B transcription start site (-9) in human T47D cells by sodium bisulfite sequencing analysis; type: functional, cell-based; in short: as §3
T47D [37] = assay: Effect of DNA methylation at (+41) CpG site near PR-B transcription start site (-9) in human T47D cells by sodium bisulfite sequencing analysis; type: functional, cell-based; in short: as §2
T47D [38] = assay: Cytotoxicity against human T47D cells assessed as effect on cellular morphology; type: cell-based
T47D [39] = assay: Inhibition of PR-A gene expression in human T47D cells at 25 nM in presence of 4 uM of 5-aza-Dc
T47D [40] = assay: Inhibition of PR-B gene expression in human T47D cells at 25 nM in presence of 4 uM of 5-aza-Dc

Cc1cn(CC(=O)N(CCNC(=O)CN(CCNC(=O)CN(CCNC(=O)CN(CCNC(=O)CN(CCNC(=O)CN(CCNC(=O)CN(CCNC(=O)CN(CCNC(=O)CN(CCNC(=O)CN(CCNC(=O)CN(CCNC(=O)CN(CCNC(=O)CN(CCNC(=O)CN(CCNC(=O)CN(CCNC(=O)CN(CCNC(=O)CN(CCNC(=O)CN(CCNC(=O)CN(CCNC(=O)CN(CCNC(=O)CN)C(=O)Cn2ccc(=O)[nH]c2=O)C(=O)Cn2cnc3c(=O)[nH]c(N)nc32)C(=O)Cn2ccc(=O)[nH]c2=O)C(=O)Cn2ccc(N)nc2=O)C(=O)Cn2ccc(=O)[nH]c2=O)C(=O)Cn2cnc3c(=O)[nH]c(N)nc32)C(=O)Cn2cnc3c(=O)[nH]c(N)nc32)C(=O)Cn2ccc(N)nc2=O)C(=O)Cn2ccc(N)nc2=O)C(=O)Cn2cnc3c(N)ncnc32)C(=O)Cn2cnc3c(=O)[nH]c(N)nc32)C(=O)Cn2ccc(=O)[nH]c2=O)C(=O)Cn2ccc(N)nc2=O)C(=O)Cn2ccc(N)nc2=O)C(=O)Cn2cnc3c(N)ncnc32)C(=O)Cn2ccc(N)nc2=O)C(=O)Cn2cnc3c(N)ncnc32)C(=O)Cn2cnc3c(=O)[nH]c(N)nc32)C(=O)Cn2ccc(N)nc2=O)CC(=O)NCCN(CC(=O)NCC(=O)O)C(=O)Cn2cc(C)c(=O)[nH]c2=O)c(=O)[nH]c1=O
100%: inhibition at 0.1 µM (T47D [8])
inactive: Activity (T47D [11]) | Activity (T47D [12]) | Activity (T47D [13]) | Activity (T47D [14]) | Activity (T47D [15]) | Activity (T47D [16]) | Activity (T47D [17]) | Activity (T47D [18]) | Activity (T47D [19]) | Activity (T47D [20]) | Activity (T47D [21]) | Activity (T47D [22]) | Activity (T47D [23]) | Activity (T47D [24]) | Activity (T47D [25]) | Activity (T47D [26]) | Activity (T47D [27]) | Activity (T47D [28]) | Activity (T47D [29]) | Activity (T47D [30]) | Activity (T47D [31]) | Activity (T47D [32]) | Activity (T47D [33]) | Activity (T47D [34]) | Activity (T47D [35]) | Activity (T47D [36]) | Activity (T47D [37])
2.5 nM: IC50 (T47D [3]) | IC50 (T47D [4])
88%: inhibition at 0.025 µM (T47D [2])
79%: inhibition at 0.025 µM (T47D [1])
Non-toxic: Activity (T47D [38])
active: inhibition (T47D [5]) | inhibition (T47D [6]) | inhibition (T47D [9]) | inhibition (T47D [10]) | inhibition (T47D [39]) | inhibition (T47D [40])
95%: inhibition at 0.1 µM (T47D [7])
